Data: ChEMBL document CHEMBL5252539, “In vitro biological evaluation of new antimycobacterial salicylanilide-tuftsin conjugates” (Eur J Med Chem, 2017)
Values after ≈ are worked out from the molar mass of the structure shown. Active and inactive are the calls of the source. The calls are words filed in the database; no cut-off is given here. *1 amine or outer side, *2 acyl side, *3 side chain or, on linkers, in order; H or OH if unused. Where a SMILES comes first, the peptide text is derived from it. [ ]: non-standard residue; d: D form. The star is where a group is joined. X2 = C/C(=N\OCC(=O)*)c1ccc(NC(=O)c2cc(Br)ccc2O)cc1; X1 = C/C(=N\OCC(=O)[*:2])c1ccc(N[*:1])cc1; Benzoyl(5-Br-2-OH) = O=C(c1cc(Br)ccc1O)*

How the values were obtained:
MONO-MAC-6 = assay: Cytostatic activity against human MONO-MAC-6 cells assessed as reduction in cell viability incubated for 24 hrs by MTT assay; assay type: functional, cell-based; conditions: MONO-MAC-6, 24 h
Procedure, shortened: (§1)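 MTT viability assay after 24 h exposure of MonoMac6 human monocytic cells or HepG2 human hepatocellular carcinoma cells. Top concentration 200 μM. IC50 taken from dose-response curves as the concentration reducing viability to 50% of maximal.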

[1] = test system: Mycobacterium tuberculosis; assay: Antimycobacterial activity against Mycobacterium tuberculosis H37Rv ATCC 27294 assessed as reduction in colony forming unit after 28 days by serial dilution method; assay type: functional, organism-based; conditions: time 28.0 day
Procedure, shortened: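 After the 4-week MIC incubation in Sula semisynthetic medium (pH 6.5), growth inhibition confirmed by plating on Löwenstein-Jensen solid medium and counting colony forming units.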

[2] = test system: Mycobacteroides abscessus; assay: Antimycobacterial activity against Mycobacterium abscessus ATCC 19977 assessed as reduction in colony forming unit after 7 days by serial dilution method; assay type: functional, organism-based; conditions: time 7.0 day
Procedure, shortened: (§2)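 MIC determined in Sula semisynthetic medium, pH 6.5, 1 week incubation. Growth inhibition confirmed by plating on Löwenstein-Jensen solid medium and counting CFU. Bacteria inoculated without drug served as growth control.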

[3] = test system: Mycobacterium tuberculosis; assay: […] antimycobacterial activity against Mycobacterium tuberculosis H37Rv ATCC 27294 infected in human MONO-MAC-6 cells assessed as reduction in colony forming unit at 125 uM for 6 days by colony counting based analysis; assay type: functional, organism-based; conditions: time 6.0 day
Procedure, shortened: (§3)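 MonoMac6 monolayers infected with H37Rv, then treated with compound at 125 or 250 µM for 3 days. Treatment repeated with fresh compound solution for another 3 days. Intracellular bacteria quantified as CFU against untreated infected cells.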

[4] = test system: Mycobacterium tuberculosis; assay: […] antimycobacterial activity against Mycobacterium tuberculosis H37Rv ATCC 27294 infected in human MONO-MAC-6 cells assessed as reduction in colony forming unit at 250 uM for 6 days by colony counting based analysis; assay type: functional, organism-based; conditions: time 6.0 day; procedure, shortened: as §3
[5] = Selectivity index, ratio of IC50 for cytostatic activity against human MONO-MAC-6 cells to MIC for antimycobacterial activity against Mycobacterium tuberculosis H37Rv ATCC 27294; assay type: toxicity, cell-based; conditions: read-out: Selectivity Index
Procedure, shortened: (§4)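 MTT assay on MonoMac6 or HepG2 cells after 24 h exposure, top concentration 200 µM. SI = IC50 (µM)/MIC (µM) against H37Rv from the 4-week Sula medium assay.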

[6] = Selectivity index, ratio of IC50 for cytostatic activity against human HepG2 cells to MIC for antimycobacterial activity against Mycobacterium tuberculosis H37Rv ATCC 27294; assay type: toxicity, cell-based; conditions: read-out: Selectivity Index; procedure, shortened: as §4
HepG2 = assay: Cytostatic activity against human HepG2 cells assessed as reduction in cell viability incubated for 24 hrs by MTT assay; assay type: functional, cell-based; conditions: HepG2, 24 h; procedure, shortened: as §1
[7] = test system: Mycobacterium tuberculosis; assay: Antimycobacterial activity against Mycobacterium tuberculosis H37Rv ATCC 27294 assessed as reduction in bacterial growth after 28 days by serial dilution method; assay type: functional; conditions: H37Rv ATCC 27294, 672 h, time 28 day
Procedure, shortened: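 Broth MIC in Sula semisynthetic medium, pH 6.5; 4-week incubation, with 21-day values […] where indicated. Drug-free inoculated bacteria served as growth control. MIC also expressed as drug content (µg/mL) = MIC (µM) × average SAL molar mass × number of SAL per conjugate / 1000.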

[8] = test system: Mycobacteroides abscessus; assay: Antimycobacterial activity against Mycobacterium abscessus ATCC 19977 assessed as reduction in bacterial growth after 7 days by serial dilution method; assay type: functional; conditions: ATCC 19977, 168 h, time 7 day; procedure, shortened: as §2

| Compound | IC50 (MONO-MAC-6) | Activity [1] | Activity [2] | Activity [3] | Activity [4] | selectivity ratio [5] | selectivity ratio [6] | IC50 (HepG2) | MIC [7] | MIC [8] |
| --- | --- | --- | --- | --- | --- | --- | --- | --- | --- | --- |
| CCCCCCCCCCCCCCCC(=O)O [PALMITIC ACID] | 178 µM | – | – | – | – | – | – | – | – | – |
| C/C(=N\OCC(=O)NCC(=O)N[C@@H](Cc1ccccc1)C(=O)N[C@@H](CC(C)C)C(=O)NCC(=O)N[C@H](C(=O)N[C@@H](CCCCN)C(=O)N1CCC[C@@H]1C(=O)N1CCC[C@H]1C(=O)N[C@H](CCCNC(=N)N)C(=O)O)[C@@H](C)O)c1ccc(NC(=O)c2cc(Br)ccc2O)cc1 | – | Active | Active | inactive | Active | – | – | – | – | – |
| C/C(=N\OCC(=O)NCC(=O)N[C@@H](Cc1ccccc1)C(=O)N[C@@H](CC(C)C)C(=O)NCC(=O)N[C@H](C(=O)N[C@@H](CCCCN)C(=O)N1CCC[C@@H]1C(=O)N[C@H](CCCNC(=N)N)C(=O)O)[C@@H](C)O)c1ccc(NC(=O)c2cc(Br)ccc2O)cc1 | – | Active | Active | Active | Active | – | – | – | – | – |
| CCCCCCCCCC(=O)O [DECANOIC ACID] | > 200 µM | – | – | – | – | – | – | – | – | – |
| C/C(=N\OCC(=O)NCC(=O)N[C@@H](Cc1ccccc1)C(=O)N[C@@H](CC(C)C)C(=O)NCC(=O)N[C@H](C(=O)N[C@@H](CCCCN)C(=O)N1CCC[C@H]1C(=O)N[C@@H](CCCNC(=N)N)C(=O)O)[C@@H](C)O)c1ccc(NC(=O)c2cc(Br)ccc2O)cc1 [listing 1 of 2 here] | > 200 µM | – | – | – | – | > 6.3 | 3.6 | 113 µM | – | – |
| C/C(=N\OCC(=O)NCCCC[C@H](NC(=O)[C@@H]1CCCN1C(=O)[C@H](CCCCN)NC(=O)[C@@H](NC(=O)CNC(=O)[C@H](CCCCNC(=O)CO/N=C(\C)c1ccc(NC(=O)c2cc(Br)ccc2O)cc1)NC(=O)[C@@H]1CCCN1C(=O)[C@H](CCCCN)NC(=O)[C@@H](NC(=O)[C@H](CCCNC(=N)N)NC(=O)[C@@H]1CCCN1C(=O)[C@H](CCCCN)NC(=O)[C@@H](N)[C@@H](C)O)[C@@H](C)O)[C@@H](C)O)C(=O)NCC(=O)O)c1ccc(NC(=O)c2cc(Br)ccc2O)cc1 (H-TKPRTKPK(X2)GTKPK(X2)G-OH) | 101 µM | Active | Active | Active | Active | 2.9 | 2.7 | 95.2 µM | 34.8 µM (≈ 80.1 µg/mL) | 86.9 µM (≈ 200 µg/mL) |
| C/C(=N\OCC(=O)NCC(=O)N[C@@H](Cc1ccccc1)C(=O)N[C@@H](CC(C)C)C(=O)NCC(=O)N[C@H](C(=O)N[C@@H](CCCCN)C(=O)N1CCC[C@H]1C(=O)N[C@@H](CCCNC(=N)N)C(=O)O)[C@@H](C)O)c1ccc(NC(=O)c2cc(Br)ccc2O)cc1 [listing 2 of 2 here] | – | – | – | – | – | – | – | – | 31.6 µM (≈ 40 µg/mL) | 158 µM (≈ 200 µg/mL) |
| O=C(Nc1ccc(C(F)(F)F)cc1)c1cc(Cl)ccc1O | 2.2 µM | – | – | – | – | – | – | 5.8 µM | 1.6 µM (≈ 0.505 µg/mL) | 3.2 µM (≈ 1.01 µg/mL) |
| C/C(=N\OCC(=O)NCC(=O)N[C@@H](Cc1ccccc1)C(=O)N[C@@H](CC(C)C)C(=O)NCC(=O)N[C@H](C(=O)N[C@@H](CCCCN)C(=O)N1CCC[C@H]1C(=O)N[C@@H](CCCCN)C(=O)NCC(=O)O)[C@@H](C)O)c1ccc(NC(=O)c2cc(Br)ccc2O)cc1 ({Benzoyl(5-Br-2-OH)}-[X1]GFLGTKPKG-OH) | > 200 µM | Active | Active | inactive | Active | > 4.3 | 1.3 | 58 µM | 46.4 µM (≈ 60 µg/mL) | 155 µM (≈ 200 µg/mL) |
| C/C(=N\OCC(=O)NCC(=O)N[C@@H](Cc1ccccc1)C(=O)N[C@@H](CC(C)C)C(=O)NCC(=O)N[C@H](C(=O)N[C@@H](CCCCN)C(=O)N1CCC[C@H]1C(=O)N[C@@H](CCCCN)C(=O)NCC(=O)N[C@H](C(=O)N[C@@H](CCCCN)C(=O)N1CCC[C@H]1C(=O)N[C@@H](CCCCN)C(=O)NCC(=O)N[C@H](C(=O)N[C@@H](CCCCN)C(=O)N1CCC[C@H]1C(=O)N[C@@H](CCCCN)C(=O)NCC(=O)N[C@H](C(=O)N[C@@H](CCCCN)C(=O)N1CCC[C@H]1C(=O)N[C@@H](CCCCN)C(=O)NCC(N)=O)[C@@H](C)O)[C@@H](C)O)[C@@H](C)O)[C@@H](C)O)c1ccc(NC(=O)c2cc(Br)ccc2O)cc1 | – | – | – | – | – | – | – | – | 142 µM (≈ 400 µg/mL) | 70.7 µM (≈ 200 µg/mL) |
| C/C(=N\OCC(=O)NCC(=O)N[C@@H](Cc1ccccc1)C(=O)N[C@@H](CC(C)C)C(=O)NCC(=O)N[C@H](C(=O)N[C@@H](CCCCN)C(=O)N1CCC[C@H]1C(=O)N1CCC[C@H]1C(=O)N[C@@H](CCCNC(=N)N)C(=O)O)[C@@H](C)O)c1ccc(NC(=O)c2cc(Br)ccc2O)cc1 [listing 1 of 2 here] | – | – | – | – | – | – | – | – | 29.4 µM (≈ 40 µg/mL) | 147 µM (≈ 200 µg/mL) |
| C/C(=N\OCC(=O)N[C@H](C(=O)N[C@@H](CCCCN)C(=O)N1CCC[C@H]1C(=O)N1CCC[C@H]1C(=O)N[C@@H](CCCNC(=N)N)C(=O)O)[C@@H](C)O)c1ccc(NC(=O)c2cc(Br)ccc2O)cc1 | – | – | – | – | – | – | – | – | 20.3 µM (≈ 20 µg/mL) | 203 µM (≈ 200 µg/mL) |
| O=Cc1ccc(O)c(C(=O)Nc2ccc(C(F)(F)F)cc2)c1 | 21.5 µM | Active | Active | – | – | 0.8 | 0.7 | 17.6 µM | 25.9 µM (≈ 8.01 µg/mL) | 129 µM (≈ 40 µg/mL) |
| NNC(=O)c1ccncc1 [ISONIAZID] | – | Active | Active | – | – | – | – | – | 1.17 µM (≈ 0.16 µg/mL) | 292 µM (≈ 40 µg/mL) |
| C/C(=N\OCC(=O)N[C@H](C(=O)N[C@@H](CCCCN)C(=O)N1CCC[C@H]1C(=O)N1CCC[C@@H]1C(=O)N[C@H](CCCNC(=N)N)C(=O)O)[C@@H](C)O)c1ccc(NC(=O)c2cc(Br)ccc2O)cc1 | – | Active | Active | Active | Active | – | – | – | – | – |
| CC(=O)c1ccc(NC(=O)c2cc(Cl)ccc2O)cc1 | 16.1 µM | Active | Active | – | – | 1.9 | 0.9 | 7.9 µM | 8.6 µM (≈ 2.49 µg/mL) | 34.5 µM (≈ 10 µg/mL) |
| O=C(Nc1ccc(Cl)c(Cl)c1)c1cc(Br)ccc1O | 1.4 µM | – | – | – | – | 1 | 2.9 | 4.1 µM | 1.4 µM (≈ 0.505 µg/mL) | 7 µM (≈ 2.53 µg/mL) |
| O=C(Nc1ccc(C(F)(F)F)cc1)c1cc(Br)ccc1O | 2 µM | – | – | – | – | 1.4 | 3.9 | 5.5 µM | 1.4 µM (≈ 0.504 µg/mL) | 13.9 µM (≈ 5.01 µg/mL) |
| C/C(=N\OCC(=O)NCC(=O)N[C@@H](Cc1ccccc1)C(=O)N[C@@H](CC(C)C)C(=O)NCC(=O)N[C@H](C(=O)N[C@@H](CCCCN)C(=O)N1CCC[C@H]1C(=O)N1CCC[C@H]1C(=O)N[C@@H](CCCNC(=N)N)C(=O)O)[C@@H](C)O)c1ccc(NC(=O)c2cc(Br)ccc2O)cc1 [listing 2 of 2 here] | > 200 µM | – | – | – | – | > 6.8 | 5.3 | 156 µM | – | – |
| O=C(Nc1ccc(Cl)c(Cl)c1)c1cc(Cl)ccc1O | 3.8 µM | – | – | – | – | 2.4 | 1.5 | 2.4 µM | 1.6 µM (≈ 0.507 µg/mL) | 3.2 µM (≈ 1.01 µg/mL) |
